Compound activity: PubChem, several laboratories
UBC9 SUMO inh: inhibitors of human SUMOylation (UBC9); inhibition, % at 35 µM; HTRF SUMOylation assay, SAE1/SAE2 + UBC9, in vitro; P63279; AID 2006; 290,000 compounds, 0.36% hits; in the data active = inhibition above about 50%, passing the limit was not always enough; inconclusive = no clear call, values can overlap the other calls
Target sequence (P63279 whole entry, looked up): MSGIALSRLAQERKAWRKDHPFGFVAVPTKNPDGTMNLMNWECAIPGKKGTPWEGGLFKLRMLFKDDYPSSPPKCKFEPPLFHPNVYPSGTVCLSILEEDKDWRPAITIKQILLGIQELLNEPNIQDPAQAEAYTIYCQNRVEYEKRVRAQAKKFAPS
VIM-2 inh: blocks Pseudomonas aeruginosa VIM-2 metallo-beta-lactamase; AID 1527; inhibition, % at 5.6 µM; 290,000 compounds, 0.89% hits; purified VIM-2, nitrocefin hydrolysis, epi-absorbance fluorescence;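 active = inhibition above the mean of all tested compounds plus 3 SD, cutoff set per screening run, cut at about 7.5% in these data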;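 note: red hydrolysis product quenches plate fluorescence so inhibitors raise well fluorescence; 0% = enzyme with DMSO and 100% = DMSO without enzyme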
IMP-1 inh: blocks Pseudomonas aeruginosa IMP-1 metallo-beta-lactamase. purified IMP-1, nitrocefin hydrolysis, epi-absorbance fluorescence. inhibition, % at 5.6 µM. 290,000 compounds, 0.45% hits;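 active = inhibition above the mean plus 3 SD of all compounds in the same screening run, cut at about 4.5% in these data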;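 note: 0% = IMP-1 with DMSO and 100% = DMSO wells lacking enzyme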
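system = purified recombinant IMP-1 beta-lactamase | amount = 0.2 nM IMP-1, as dispensed | medium = HEPES buffer pH 7.1 with ZnSO4 and Brij 35 | times = 25 °C, 15 min preincubation, 25 min reaction | detection = plate fluorescence quenching by hydrolysis product, ex 480/em 530 nm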
PHOSPHO1 inh: PHOSPHO1 (human) inhibition | recombinant PHOSPHO1, absorbance phosphatase assay | 290,000 compounds, 1.1% hits | inhibition, % at 13.3 µM | AID 1565 | Q8TCT1; in the data active = inhibition above about 60%
Target sequence (Q8TCT1 whole entry, looked up): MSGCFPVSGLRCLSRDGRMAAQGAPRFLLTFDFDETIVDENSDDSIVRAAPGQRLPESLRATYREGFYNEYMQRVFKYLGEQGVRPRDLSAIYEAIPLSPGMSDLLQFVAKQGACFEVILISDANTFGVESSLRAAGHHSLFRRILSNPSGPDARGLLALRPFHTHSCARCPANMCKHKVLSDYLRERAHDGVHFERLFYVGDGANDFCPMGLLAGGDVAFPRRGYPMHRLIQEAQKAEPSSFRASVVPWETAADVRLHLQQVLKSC
HCV core dimer: blocks dimerization of HCV core protein; inhibition, % at 5 µM; 300,000 compounds, 0.33% hits; AID 1899; TR-FRET GST/Flag-core106 dimerization, 1536-well;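 active = inhibition above the mean of all tested compounds plus 3 SD, set per screening campaign, cut at about 45% in these data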
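Material: Tagged HCV core106 pair (GST and Flag) | Amount: GST-core106 13.5 nM, Flag-core106 17 nM | Medium: KF-containing HEPES buffer, pH 7.45, DTT, CHAPS, BSA | Reagent: Eu donor and XL665 acceptor anti-tag antibodies | Schedule: 4 h at 22.5 °C | Technique: Time-resolved FRET, ex 340 nm, em 617 and 671 nm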
HCV NS3 hel inh: HCV NS3 helicase inhibition; NS3 helicase DNA unwinding, Cy5 molecular beacon fluorescence; inhibition, % at 10.9 µM; 290,000 compounds, 0.56% hits; AID 1800;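 active = inhibition above the mean of all tested compounds plus 3 SD, set per campaign, cut at about 35% in these data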;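 note: 0% = DMSO wells and 100% = thioflavine S control wells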
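assay system = NS3 helicase fragment of HCV | buffer or medium = MOPS pH 6.5, MgCl2, DTT, Tween20, BSA | timing = 60 min unwinding reaction at 25 °C after ATP addition | signal = Cy5 beacon fluorescence read at start and 1 h | read-out basis = % inhibition of unwinding | control set = low DMSO, high thioflavine S at 110 µM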
NS3 helicase cf: confirmation of Hepatitis C virus NS3 helicase inhibitors; inhibition, % at 10.9 µM; shares compounds with HCV NS3 hel inh; NS3 helicase DNA unwinding, Cy5 molecular beacon fluorescence; 1,600 compounds, 31% hits;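 active = inhibition above the mean of all tested compounds plus 3 SD, cutoff set per campaign, cut at about 36% in these data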
DNA FID counter: intercalator displacement, NS3 helicase counter-screen; AID 1945; 1,600 compounds, 4% hits; shares compounds with HCV NS3 hel inh; inhibition, % at 7.9 µM; DNA fluorescent intercalator displacement, fluorescence; in the data active = inhibition above about 37%;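 note: 0% = vehicle and 100% = reference compound; higher means more displacement of ethidium bromide from the DNA hairpin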
An asterisk follows results filed as active; u = inconclusive; x = no result given. An excerpt weighted towards active compounds, which were near 3.1% of everything screened.

SMILES | UBC9 SUMO inh | VIM-2 inh | IMP-1 inh | PHOSPHO1 inh | HCV core dimer | HCV NS3 hel inh | NS3 helicase cf | DNA FID counter
COc1ccc(NC(=O)c2c[nH]n3c(=O)cc(C4CCN(C(=O)OC(C)(C)C)CC4)nc23)cc1Cl | -8 | -1 | -4 | 20 | 22 | 36* | 52* | -28
CC(C)NC(=O)c1ccc2c(c1)N(Cc1ccccc1)C(=O)C(C)(C)O2 | 21 | -1 | -1 | 19 | x | -3 | x | x
COc1cnc(-c2ccccn2)nc1N(C)C | -34 | 2 | -2 | 12 | -1 | 9 | x | x
CC(NC(=O)c1ccncc1)c1ccc(Cl)cc1Cl (stereo unspecified) | 6 | 1 | -3 | 20 | 8 | -8 | x | x
CCOc1ccc(S(=O)(=O)Nc2ncn[nH]2)cc1 | 8 | 0 | -1 | 26 | -5 | -3 | x | x
CSc1c(CC(=O)Nc2ccc(F)cc2)n(Cc2ccccc2)c2ccccc12 | -10 | -2 | -3 | 11 | -1 | 10 | x | x
CC(/C=N/n1c(-c2ccco2)n[nH]c1=S)=C\c1ccco1 | 64* | 7 | -2 | 16 | 1 | 51* | -2 | 9
CCCCCCCC(=O)N/N=C/c1ccc([N+](=O)[O-])o1 | 18 | -6 | -3 | 1 | 3 | 39* | -21 | 4
COc1ccc2nnc(-c3ccccc3)n2n1 | 4 | 1 | -4 | -7 | 0 | 0 | x | x
CCOC(=O)CC1C(=O)NCCN1C(=O)c1cc2c(=O)n3ccccc3nc2s1 (stereo unspecified) | 32 | 5 | -4 | -1 | 16 | 8 | x | x
O=c1[nH]c2ccc(Cl)cc2c(-c2ccccc2)c1CN1CCOCC1 | -19 | 3 | -1 | 2 | 16 | 5 | x | x
COc1ccc(C(=O)CC(=O)C(=O)Nc2ccc([N+](=O)[O-])cc2C)cc1 | 19 | -7 | -3 | 24 | 1 | 37* | -8 | -7
Cc1ccccc1CN1C(=O)CS/C1=N/N=C/c1ccco1 | -11 | -3 | -3 | 42 | 10 | 45* | -17 | -18
O=C(CCN1C(=O)/C(=C\C=C\c2ccccc2)SC1=S)Nc1cccc(C(=O)O)c1 | 37 | -1 | 4 | 16 | 27 | -9 | x | x
c1coc(-c2nc(-c3ccco3)c(-c3ccco3)nc2-c2ccco2)c1 | u | 7 | -1 | 68* | 73* | 116* | 93* | 38*
Cc1ccc(N=Nc2ccc(O)c3ncccc23)cc1 | 5 | -6 | -4 | 21 | 1 | 7 | x | x
O=C(N/N=C/c1c(O)ccc2ccccc12)c1ccc(CO)nc1 | 4 | -1 | -3 | 19 | -10 | 39* | 7 | -1
Oc1ccc(/C=N/N(Cc2ccccc2)c2ccccc2)c(O)c1O | 36 | 1 | 5.1* | -7 | x | 71* | -13 | 22
CCCCn1c(N)c(N(CCC(C)C)C(=O)c2cc(-c3ccco3)nc3ccccc23)c(=O)[nH]c1=O | 14 | -2 | 0 | -2 | 49* | 41* | 9 | 3
CO/N=C/c1ccc(N2CCN(C(=O)c3ccc(F)cc3)CC2)c([N+](=O)[O-])c1 | -4 | -1 | -3 | 5 | -11 | 40* | -16 | -32
COc1ccc(-n2nc3ccc(N)cc3n2)cc1Cl | 49 | 0 | -2 | 8 | 15 | 37* | -5 | 23
CCN1CCN(c2nnc(-c3ccc(F)cc3)c3ccccc23)CC1 | 4 | 1 | -2 | 16 | -2 | -13 | x | x
Cc1nc([N+](=O)[O-])cn1CC(O)c1ccc(-c2ccccc2)cc1 (stereo unspecified) | 14 | 1 | 0 | 23 | 3 | 45* | -6 | 0
C#CCOc1c(/C=C\c2nc(O)c([N+](=O)[O-])c(=O)[nH]2)cc(Br)cc1OC | 8 | -1 | -2 | 14 | 33 | 45* | 26 | 4
O=C(O)c1cc(-c2ccco2)nn1-c1ccc(Cl)cc1 | 59 | 1 | -1 | 28 | x | 44* | 83* | 7
SMILES | UBC9 SUMO inh | VIM-2 inh | IMP-1 inh | PHOSPHO1 inh | HCV core dimer | HCV NS3 hel inh | NS3 helicase cf | DNA FID counter
CCCc1cc(=O)oc2c(C)c(OCC(=O)NC3CC(C)(C)NC(C)(C)C3)ccc12 | x | 7 | -2 | 30 | 0 | -8 | x | x
COC(=O)c1ccc(OC(C)C(=O)c2ccc(C)cc2)cc1 (stereo unspecified) | -2 | -5 | -3 | -2 | 7 | 37* | -8 | -16
Cc1ccc(-n2c(-c3ccccc3)c[n+]3c2CCc2ccccc2-3)c(C)c1 | 18 | -2 | -2 | 32 | 2 | -22 | x | x
CC1=NN(C(N)=S)C(=O)C1N=Nc1ccc(Br)cc1 (stereo unspecified) | -18 | -3 | -1 | 44 | x | 41* | -10 | 11
COc1ccc(/C=c2\s/c(=C/C(=O)c3ccc(C)cc3)[nH]c2=O)cc1OC | 17 | 1 | 3 | -2 | -2 | 59* | 11 | 4
O=C(O)Cc1sc(N/N=C\c2ccncc2)nc1-c1ccccc1 | -7 | -3 | -1 | 32 | -4 | 55* | -27 | -1
Cc1ccc(CN2C(=O)C3CCCN3c3ncccc32)cc1 (stereo unspecified) | 13 | -1 | -2 | 38 | 9 | -12 | x | x
CC12CCC(=O)N1C(C(=O)NCCN1C(=O)S/C(=C\c3ccc(F)cc3)C1=O)CS2 (stereo unspecified) | x | x | x | x | 4 | x | x | x
CCOC(=O)CSc1nc(N)c(C#N)c(-c2ccc(OCC)cc2)c1C#N | -7 | -3 | -4 | 22 | -9 | -9 | x | x
Oc1ccc(N=Nc2ccccc2C(F)(F)F)c2cccnc12 | -20 | -8 | -4 | 24 | 5 | 49* | 0 | 3
Cc1ccc(S(=O)(=O)N(C(=O)c2ccco2)c2cc3sc(=O)oc3c3ccccc23)cc1 | 56* | 2 | -1 | -2 | -8 | 40* | -8 | -3
CCCN1C(=O)/C(=C/c2ccncc2)SC1=S | 8 | -1 | -2 | -14 | 0 | 0 | x | x
Cc1ccc(S(=O)(=O)C(C#N)c2nc3ccccc3nc2N2CCN(C)CC2)cc1 (stereo unspecified) | 38 | -2 | -4 | -17 | -7 | -2 | x | x
Fc1ccc(-c2nnc(Cc3ccc(Cl)cc3)o2)cc1 | 11 | -2 | -2 | 17 | 1 | -1 | x | x
O=C1c2ccc([N+](=O)[O-])cc2NC(c2ccco2)N1/N=C/c1ccco1 (stereo unspecified) | 18 | -4 | -1 | -12 | 6 | 42* | -5 | 21
